Measurements as given in publication PMC6120731 (ACS Omega, 2018).

Columns and labels:
plasma stability study = format: in vitro ADME; conditions: 37 °C, 1 mg/mL
In short: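 Test compound added to preheated human plasma (37 °C) at a final 1 mg/mL. Aliquots taken at 0, 15, 30 and 60 min, quenched with acetonitrile, vortexed and centrifuged 5 min. Supernatants analysed by LC-HRMS/MS (negative ESI, C18 column, acetonitrile/isopropanol–water gradient with 0.01% formic acid). Each sample run in triplicate. Percent remaining relative to initial concentration plotted against time.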

[1] = target: T1, human recombinant GIVA cPLA2 (Homo sapiens, UniProt P47712); format: biochemical
T1 sequence (P47712 1-749): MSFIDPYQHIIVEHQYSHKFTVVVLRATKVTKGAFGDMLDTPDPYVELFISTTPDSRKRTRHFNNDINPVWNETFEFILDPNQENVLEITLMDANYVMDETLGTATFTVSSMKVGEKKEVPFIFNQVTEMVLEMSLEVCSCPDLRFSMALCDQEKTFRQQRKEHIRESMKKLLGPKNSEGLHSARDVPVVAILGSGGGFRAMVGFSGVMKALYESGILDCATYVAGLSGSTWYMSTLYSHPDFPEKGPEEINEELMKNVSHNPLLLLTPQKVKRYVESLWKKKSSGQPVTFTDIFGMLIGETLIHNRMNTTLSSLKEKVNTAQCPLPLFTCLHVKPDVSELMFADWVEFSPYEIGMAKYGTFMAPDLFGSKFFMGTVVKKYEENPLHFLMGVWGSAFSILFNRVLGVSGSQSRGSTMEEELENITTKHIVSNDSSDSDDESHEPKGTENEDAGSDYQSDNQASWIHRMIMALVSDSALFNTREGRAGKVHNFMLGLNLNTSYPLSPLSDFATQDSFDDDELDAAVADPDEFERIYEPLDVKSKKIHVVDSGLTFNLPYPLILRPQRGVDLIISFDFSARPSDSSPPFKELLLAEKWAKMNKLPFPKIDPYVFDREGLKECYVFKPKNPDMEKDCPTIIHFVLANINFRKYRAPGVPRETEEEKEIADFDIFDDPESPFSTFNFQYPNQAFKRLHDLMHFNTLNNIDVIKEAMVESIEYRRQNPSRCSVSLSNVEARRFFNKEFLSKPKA

Molecule	parent compound in human plasma after 30 min (plasma stability study)	inhibition of GIVA cPLA2 (in words) [1]	further results
CCCCCCOc1ccc(CCCCC(=O)C(=O)OCCCCC(=O)O)cc1 [Compound 25b, 5-((6-(4-(Hexyloxy)phenyl)-2-oxohexanoyl)oxy)pentanoic Acid]	not detectable		selectivity for GIVA cPLA2 over GVIA iPLA2 [1]: at least 500 fold; times more potent than 6 against GIVA cPLA2 [1]: 4 times
CCCCOc1ccc(CCCCC(=O)C(=O)OCCCCC(=O)O)cc1 [Compound 25a, 5-((6-(4-Butoxyphenyl)-2-oxohexanoyl)oxy)pentanoic Acid]	not detectable		times less potent than 25b against GIVA cPLA2 [1]: 3 times
CCCCOc1ccc(CCCCC(=O)C(=O)O)cc1 [Compound 29, 6-(4-Butoxyphenyl)-2-oxohexanoic Acid]		very weak inhibition	
5-((6-(4-Butoxyphenyl)-2-fluorohexanoyl)oxy)pentanoic Acid [Compound 27a]		abolished the inhibitory potency	percent parent compound remaining after 1 h (plasma stability study; human plasma, 1 h): ~100%
5-((6-(4-Butoxyphenyl)hexanoyl)oxy)pentanoic Acid [Compound 27b]		no inhibition	
